PP1 counter – PP1-alpha phosphatase inhibitors, primary screen, counter-screen for PP5 inhibitor project, biochemical, fluorescence, OMFP substrate, single point; Serine/threonine-protein phosphatase PP1-alpha catalytic subunit (Homo sapiens), P62136; purified PP1alpha; inhibition, % at 6.7 µM; actives 0.9% (n = 320,000); AID 2235, 2010;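 active means inhibition above the mean inhibition of all tested compounds plus 3 SD, computed separately for each screening campaign, cut at about 15% in these data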
NR2E3 ag-1 – inhibitors of NR2E3-RetCOR corepressor binding, primary screen, NR2E3 agonist project, biochemical, TR-FRET, GST-NR2E3, biotin-RetCOR | Photoreceptor-specific nuclear receptor (Homo sapiens), Q9Y5X4 | 1536-well | inhibition of corepressor binding, % at 4.78 µM | actives 0.12% (n = 320,000);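 active means percent inhibition above the cutoff of mean plus 3 SD of all tested compounds, set per screening campaign, cut at about 20% in these data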;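 further: 0% = DMSO wells and 100% = biotin wells as full block of FRET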
Target sequence (Q9Y5X4 whole entry, looked up): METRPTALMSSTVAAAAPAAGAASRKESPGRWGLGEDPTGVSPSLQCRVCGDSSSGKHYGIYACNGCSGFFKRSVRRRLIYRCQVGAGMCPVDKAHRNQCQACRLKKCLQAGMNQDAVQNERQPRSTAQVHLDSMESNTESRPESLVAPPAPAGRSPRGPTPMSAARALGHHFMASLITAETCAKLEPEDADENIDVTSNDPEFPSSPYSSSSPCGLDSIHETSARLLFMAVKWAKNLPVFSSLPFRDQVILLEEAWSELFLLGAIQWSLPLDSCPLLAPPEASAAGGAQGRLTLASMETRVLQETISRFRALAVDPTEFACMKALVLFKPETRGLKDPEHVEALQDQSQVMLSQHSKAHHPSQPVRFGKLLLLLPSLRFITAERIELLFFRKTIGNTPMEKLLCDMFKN
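System: GST-NR2E3 and biotin-RetCOR proteins; probe or stimulus: 7 nM biotin-RetCOR; doses: compound at 4.8 µM, single dose; schedule: Compound–protein incubation for 5 h at 4 °C; detection: time-resolved FRET; read-out: percent inhibition; controls: biotin wells as high control, 0.6% DMSO wells as low control; format: 1536-well plates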
NR2E3 ag-2 – NR2E3 agonists in two-hybrid cells, primary screen, cell-based, luminescence, CHO-S, Gal4-NCOR/VP16-NR2E3; inhibition of corepressor binding, % at 3.98 µM; luciferase; AID 602229, 2012; actives 0.35% (n = 360,000);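 active means inhibition above the mean of all tested compounds plus 3 SD, cut at about 70% in these data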;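 further: 0% = DMSO with NR2E3 transfected cells and 100% = cells lacking NR2E3 construct; higher means lower luciferase signal from less NR2E3 corepressor binding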
PP5 primary – PP5 phosphatase inhibitors, primary screen, biochemical, fluorescence | inhibition, % at 6.7 µM | Serine/threonine-protein phosphatase 5 (Homo sapiens), P53041 | actives 0.18% (n = 320,000) | purified PP5c, OMFP substrate fluorescence;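 active means inhibition above the campaign's mean inhibition across all tested compounds plus 3 SD, cut at about 9.5% in these data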;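 further: 0% = DMSO only and 100% = 100 µM cantharidin control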
PP1 confirm – PP1 phosphatase inhibitors, confirmation, biochemical, fluorescence, OMFP substrate, triplicate | shares compounds with PP1 counter | inhibition, % at 6.7 µM | actives 52% (n = 1,900) | AID 2358, 2010 | purified PP1alpha;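 active means mean PP1 inhibition above a set limit taken from the earlier primary screen, cut at about 15% in these data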
PP5 counter – PP5 phosphatase inhibition by PP1 hits, confirmation, counter-screen for PP1 inhibitor project, biochemical, fluorescence, triplicate | shares compounds with PP1 counter | purified PP5c, OMFP fluorescence | inhibition, % at 6.7 µM | actives 4% (n = 1,900) | AID 2360, 2010;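 active means mean PP5 inhibition over triplicate wells above about 9.5% taken from the earlier PP1 screen, limit read from the data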
* marks the source's active call; other numbers are inactive results; x = no result shown. Rows were chosen to be rich in hits. Some 1.3% of all compounds tested hit in one or more screens of this group.

SMILES	PP1 counter	NR2E3 ag-1	NR2E3 ag-2	PP5 primary	PP1 confirm	PP5 counter
CCN(C(=O)Cc1c(C(=O)O)n(CC)c2ccccc12)c1cccc(C(F)(F)F)c1	-0.4	-0.8	-2.8	3.9	x	x
Cc1ccc(OCCn2c(NC(=O)c3ccco3)nc3ccccc32)cc1	-1.2	-2.4	-1.8	0.0	x	x
O=C(Nc1ccc(N2CCCC2)cc1)c1cc(Br)ccc1Cl	33.1*	4.6	3.4	1.1	0.1	-1.5
N#Cc1ccsc1NC(=O)COC(=O)C1=NNC(=O)CC1	18.8*	6.1	-24.2	1.4	7.0	-3.9
O=C(O)c1cc(-c2ccccc2)n(-c2ccc(Cl)cc2Cl)n1	38.0*	-0.3	9.2	1.5	35.7*	-2.5
O=C(Nc1ccc2oc(-c3ccncc3)nc2c1)c1ccc2c(c1)OCO2	29.5*	-14.3	-17.1	1.0	25.3*	0.8
NC(Cc1ccc(C(F)(F)F)cc1)c1csc(Nc2ccc(S(N)(=O)=O)cc2)n1 (centres undefined)	x	x	-24.8	x	x	x
COc1ccc(Nc2nnc(-c3ccc(O)cc3)c3ccccc23)cc1	-1.5	-0.7	4.3	-1.1	x	x
COc1ccc(-n2c(COc3ccc(Cl)cc3)nnc2SCc2ccc(C#N)cc2)cc1	19.8*	2.7	-34.7	5.2	5.2	5.9
Cc1ccccc1C(=O)Nc1cccc(C(=O)N/N=C/c2cc(Cl)cc([N+](=O)[O-])c2O)c1	19.0*	-3.9	26.9	1.6	18.3*	-3.8
O=C(NCCSc1ccccc1)c1ccc(Br)cc1	6.6	-0.7	-146.1	-2.9	x	x
CCOC(=O)c1cnc(-n2nc(C)cc2C)nc1NCc1ccc2c(c1)OCO2	31.3*	2.3	82.2*	3.3	59.2*	-5.5
Cc1ccc(C(=O)NCC(=O)OCN2C(=O)c3ccccc3C2=O)cc1C	-3.0	-0.3	-9.5	0.6	x	x
CN(C)c1ccc2c(c1[N+](=O)[O-])Cc1ccccc1-2	x	x	-0.4	x	x	x
CC(=O)N1CCN(C(=O)c2cc(S(=O)(=O)N3CCN(c4ccccc4)CC3)ccc2Cl)CC1	x	x	5.1	x	x	x
Cc1cc2oc(=O)cc(-c3cc4ccccc4o3)c2cc1O	23.8*	-1.6	-2.7	-0.1	21.4*	-0.7
CC(=O)c1cccc(-c2ccnc3c2CC(C(=O)NCC2CCOCC2)O3)c1 (centres undefined)	x	x	-36.3	x	x	x
Cc1cc(C)cc(OCC(=O)Nc2ccc(N3CCCC3)cc2)c1	19.4*	2.5	-6.6	0.2	-8.8	-1.7
Cc1ccc(CC(=O)NNC(=O)c2cccs2)cc1C	x	x	9.2	x	x	x
c1ccc2cc(C3CCCCC3)ncc2c1	x	x	-23.2	x	x	x
O=C1OCC/C1=C\OCCCO/C=C1\CCOC1=O	-2.5	-2.8	1.9	0.8	x	x
CCCn1c(SCC(=O)NC2CCCCC2)nnc1C1CC1	-1.6	6.8	-18.8	1.5	x	x
O=C(O)c1cc(-c2ccccc2Cl)n(-c2cccc(Cl)c2)n1	18.3*	-2.4	-2.9	2.1	10.8	-1.4
